From ChEMBL document CHEMBL1123760, “Synthesis and oral antifungal activity of novel azolylpropanolones and related compounds” (1987) come the findings set out here.

What all share (assay type): functional
In test [1] the test system is Candida albicans. The test is described as follows: Minimum effective concentration for inhibition of pseudomycelium formation in Candida albicans. Conditions: for minimal effective concentration: Candida albicans, read-out: MEC. Put shortly: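 C. albicans KE-2 (clinical isolate) at a final 1 × 10^6 yeast cells/mL in EMEM with 20% calf serum; compounds diluted by the same microtiter system as for MICs. After incubation, wells were Giemsa-stained (5% in phosphate buffer) and read by microscope. MEC is the lowest concentration preventing typical pseudomycelium formation.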

For a further test, the system named is Trichophyton benhamiae. Briefly: In vitro antifungal activity against Trichophyton asteroides. In a few lines: (§1)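 Broth microdilution MIC in Sabouraud's glucose broth; final inocula 1 × 10^5 cells/mL (yeast) or 1 × 10^5 conidia/mL (mold and dermatophyte).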
The next test relates to Aspergillus fumigatus. The test is described as follows: In vitro antifungal activity against Aspergillus fumigatus. Put shortly: as §1
Test [2] relates to Candida albicans. Briefly: In vitro antifungal activity against Candida albicans. Put shortly: as §1
[3] abbreviates: Trichophyton benhamiae, read-out: MIC.
Where [4] appears, read: Aspergillus fumigatus, read-out: MIC.
Setting [5] is: Candida albicans, read-out: MIC.

≈ marks a conversion by molar mass, not a printed value.

`COc1ccccc1C(=O)C(O)(Cn1cncn1)c1ccccc1OC` (stereo unspecified): the minimal effective concentration in the test on Candida albicans [1] was over 20 µg/mL. Moreover, the MIC is 12.5 µg/mL (≈ 35.4 µM) with Trichophyton benhamiae (setting [3]), over 100 µg/mL in the test with Aspergillus fumigatus (setting [4]) and over 100 µg/mL in the test on Candida albicans [2] (setting [5]).
As for `OC(Cn1cncn1)(c1ccc(Cl)cc1Cl)C(O)(c1ccc(F)cc1)c1cccs1` (stereo unspecified), in the test on Candida albicans [1], the minimal effective concentration stood at 5 µg/mL. Further, the results for the MIC in the test with Trichophyton benhamiae (setting [3]), in the test on Aspergillus fumigatus (setting [4]) and with Candida albicans [2] (setting [5]) were 0.8 µg/mL (≈ 1.72 µM), over 100 µg/mL and over 100 µg/mL, respectively.
With `O=C(c1ccc(F)cc1)C(O)(Cn1cnnc1)c1ccccc1Cl` (stereo unspecified), the minimal effective concentration with Candida albicans [1] was over 20 µg/mL. Besides, the MIC in the test with Trichophyton benhamiae (setting [3]), in the test on Aspergillus fumigatus (setting [4]) and in the test on Candida albicans [2] (setting [5]) was over 100 µg/mL throughout.
Turning to `CC(C)[C@H]1OC(=O)O[C@@]1(Cn1cncn1)c1ccc(Cl)cc1`, in the test with Candida albicans [1], the minimal effective concentration turned out to be 0.63 µg/mL. For the same molecule, the MIC in the test with Trichophyton benhamiae (setting [3]) is 6.3 µg/mL (≈ 19.6 µM); in the test with Aspergillus fumigatus (setting [4]), over 100 µg/mL; with Candida albicans [2] (setting [5]), over 100 µg/mL.
With `O=C(c1ccc(Cl)cc1)C(O)(Cn1cncn1)c1ccc(Cl)cc1` (stereo unspecified), the minimal effective concentration in the test with Candida albicans [1] was 20 µg/mL. Further, the figures for the MIC in the test on Trichophyton benhamiae (setting [3]), in the test with Aspergillus fumigatus (setting [4]) and with Candida albicans [2] (setting [5]) were 0.39 µg/mL (≈ 1.08 µM), over 100 µg/mL and 50 µg/mL (≈ 138 µM), respectively.
The like results for `Cc1ccc(C(=O)C(O)(Cn2cncn2)c2ccc(C)cc2)cc1` (stereo unspecified) were, in that order, 20 µg/mL, 1.56 µg/mL (≈ 4.85 µM), over 100 µg/mL and over 100 µg/mL.
Turning to `O=C(c1ccccc1Cl)C(O)(Cn1cncn1)c1ccccc1` (stereo unspecified), the minimal effective concentration in the test on Candida albicans [1] was over 20 µg/mL. For the same molecule, the figures for the MIC in the test on Trichophyton benhamiae (setting [3]), with Aspergillus fumigatus (setting [4]) and with Candida albicans [2] (setting [5]) were 1.6 µg/mL (≈ 4.88 µM), over 100 µg/mL and over 100 µg/mL, respectively.
As to `CCCCC(O)(Cn1cncn1)C(=O)c1ccccc1Cl` (stereo unspecified), in the test with Candida albicans [1], the minimal effective concentration was 0.63 µg/mL. The values for the MIC in the test with Trichophyton benhamiae (setting [3]), in the test with Aspergillus fumigatus (setting [4]) and with Candida albicans [2] (setting [5]) were 0.4 µg/mL (≈ 1.3 µM), 50 µg/mL (≈ 162 µM) and over 100 µg/mL, respectively.
For `O=C(c1ccccc1)C(O)(Cn1cncn1)c1ccccc1Cl` (stereo unspecified), in that order: 2.5 µg/mL, 1.6 µg/mL (≈ 4.88 µM), over 100 µg/mL and over 100 µg/mL.
Turning to `CC(O)(c1ccc(Cl)cc1)C(O)(Cn1cncn1)c1ccc(F)cc1` (stereo unspecified), the minimal effective concentration in the test on Candida albicans [1] is 2.5 µg/mL. Also, the minimal inhibitory concentration (MIC) was 0.4 µg/mL (≈ 1.11 µM) in the test with Trichophyton benhamiae (setting [3]), over 100 µg/mL in the test on Aspergillus fumigatus (setting [4]) and over 100 µg/mL in the test with Candida albicans [2] (setting [5]).
In turn, `CC(C)C(=O)C(O)(Cn1cncn1)c1ccc(Cl)cc1` (stereo in doubt; 13) registered an MEC in the test with Candida albicans [1] of 0.08 µg/mL. Besides, the MIC is 12.5 µg/mL (≈ 42.6 µM) against Aspergillus fumigatus and over 100 µg/mL against Candida albicans [2].
In the test on Candida albicans [1], `OC(c1ccc(Cl)cc1)C(O)(Cn1cncn1)c1ccc(Cl)cc1` (stereo in doubt; 88) showed an MEC of 1.25 µg/mL. For the same molecule, the values for the MIC against Trichophyton benhamiae and in the test with Candida albicans [2] were 0.39 µg/mL (≈ 1.07 µM) and 50 µg/mL (≈ 137 µM), respectively.
For `CC(C)C(O)C(O)(Cn1cncn1)c1ccc(Cl)cc1` (stereo in doubt; 101), the MEC in the test on Candida albicans [1] came out at 0.63 µg/mL. In the test with Trichophyton benhamiae, the minimal inhibitory concentration (MIC) is 6.3 µg/mL (≈ 21.3 µM).
On to `OC(c1ccc(F)cc1)C(O)(Cn1cncn1)c1ccc(Cl)cc1` (stereo in doubt; 104), for which the MEC in the test with Candida albicans [1] came to 2.5 µg/mL. The results for the MIC with Trichophyton benhamiae and in the test with Candida albicans [2] were 6.3 µg/mL (≈ 18.1 µM) and 50 µg/mL (≈ 144 µM), respectively.
Molecule `CCCC(O)C(O)(Cn1cncn1)c1ccc(Cl)cc1` (stereo in doubt; 106) came in with an MEC in the test with Candida albicans [1] of 0.16 µg/mL. Moreover, the MIC against Trichophyton benhamiae came to 1.6 µg/mL (≈ 5.41 µM).
In turn, `O=C1O[C@H](c2ccc(Cl)cc2)[C@@](Cn2cncn2)(c2ccc(Cl)cc2Cl)O1` (stereo in doubt; 129) had an MEC with Candida albicans [1] of 0.04 µg/mL. The MIC against Trichophyton benhamiae was determined as 0.2 µg/mL (≈ 0.471 µM).
On to `OC(Cn1cncn1)(c1ccc(F)cc1)C(O)(c1ccccc1)c1ccc(F)cc1` (stereo in doubt; 164), for which the MIC against Trichophyton benhamiae was over 100 µg/mL.
Consider `CC(C)C(C)(O)C(O)(Cn1cncn1)c1ccc(Cl)cc1Cl` (stereo in doubt; 168), for which the MEC with Candida albicans [1] stood at 0.04 µg/mL. For the same molecule, the figures for the MIC against Trichophyton benhamiae and against Aspergillus fumigatus were 0.1 µg/mL (≈ 0.29 µM) and 25 µg/mL (≈ 72.6 µM), respectively.
`CCC(O)(c1ccc(F)cc1)C(O)(Cn1cncn1)c1ccc(Cl)cc1` (stereo in doubt; 170): the MEC in the test with Candida albicans [1] worked out at 0.04 µg/mL. For the same molecule, the figures for the MIC in the test on Trichophyton benhamiae and in the test on Aspergillus fumigatus were 0.1 µg/mL (≈ 0.266 µM) and 25 µg/mL (≈ 66.5 µM), respectively.
The like results for `CC(O)(c1ccc(F)cc1)C(O)(Cn1cncn1)c1ccccc1Cl` (stereo in doubt; 181) were, in that order, 1.25 µg/mL, 0.1 µg/mL (≈ 0.276 µM) and 6.3 µg/mL (≈ 17.4 µM).
Regarding `CCCCC(O)(c1ccc(F)cc1)C(O)(Cn1cncn1)c1ccccc1Cl` (stereo in doubt; 188), the MEC in the test on Candida albicans [1] amounted to 2.5 µg/mL. The minimal inhibitory concentration (MIC) in the test on Trichophyton benhamiae was 0.2 µg/mL (≈ 0.495 µM); against Aspergillus fumigatus, over 100 µg/mL.
In turn, `CCCCC(O)(Cn1cncn1)C(C)(O)c1ccc(Cl)cc1` (stereo in doubt; 190) displayed an MEC in the test on Candida albicans [1] of 2.5 µg/mL. Moreover, the MIC with Trichophyton benhamiae worked out at 0.8 µg/mL (≈ 2.47 µM); against Aspergillus fumigatus, 50 µg/mL (≈ 154 µM).

In general, MIC refers to the lowest concentration found to suppress growth.
